Bioassay records (PubChem)
A selection: hits, their analogues and other compounds. The true share with any hit is near 3.5%.
SIAE inh: human SIAE inhibition, primary screen. SIAE FP-Rh probe binding, fluorescence polarization. inhibition, % at 9.66 µM. AID 1053197. Q9HAT2. hit rate 0.69% among 370,000;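 active = inhibition above a cutoff: mean of compounds within the control limits plus 3 SD of those, cut at about 17% in these data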;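 note: 0% = plate median of compound wells and 100% = probe without SIAE protein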
TCR CD3 inh: blocks the human TCR-CD3 interaction; TAMRA-labeled TCR probe fluorescence, biochemical; inhibition, % at 9.4 µM; hit rate 0.37% among 360,000; in the data active = inhibition above about 19%;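 note: recombinant mutant TCR 2C K166C tagged with TAMRA read by polarization; 0% = receptor in buffer alone and 100% = receptor with positive control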
rCAG binder: r(CAG) repeat RNA binding. inhibition, % at 3 µM. hit rate 1.3% among 370,000. TO-PRO-1 dye displacement fluorescence. AID 651821;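 active = inhibition above the plate cutoff, the mean of all test compounds on that plate plus 3 SD, cut at about 35% in these data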;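 note: 0% = DMSO alone and 100% = 100 µM mitoxantrone as full dye displacement; higher means more dye released from RNA so lower well fluorescence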
PRMT1 FP inh: inhibitors of human PRMT1 | Q99873 | recombinant PRMT1, activity-based probe fluorescence polarization | inhibition, % at 2.79 µM | hit rate 1.3% among 370,000 | AID 652257;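 active = inhibition above about 21% made by adding two undisclosed values, limit read from the data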
HTRA1 inh: HTRA1 (human) protease inhibition. Q92743. recombinant HTRA1, FP-rhodamine activity-based probe, fluorescence polarization. inhibition, % at 5.96 µM. hit rate 0.5% among 340,000. AID 504803; in the data active = inhibition above about 36%;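 note: 0% = enzyme with DMSO and 100% = wells lacking enzyme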
Target sequence (Q92743 whole entry, looked up): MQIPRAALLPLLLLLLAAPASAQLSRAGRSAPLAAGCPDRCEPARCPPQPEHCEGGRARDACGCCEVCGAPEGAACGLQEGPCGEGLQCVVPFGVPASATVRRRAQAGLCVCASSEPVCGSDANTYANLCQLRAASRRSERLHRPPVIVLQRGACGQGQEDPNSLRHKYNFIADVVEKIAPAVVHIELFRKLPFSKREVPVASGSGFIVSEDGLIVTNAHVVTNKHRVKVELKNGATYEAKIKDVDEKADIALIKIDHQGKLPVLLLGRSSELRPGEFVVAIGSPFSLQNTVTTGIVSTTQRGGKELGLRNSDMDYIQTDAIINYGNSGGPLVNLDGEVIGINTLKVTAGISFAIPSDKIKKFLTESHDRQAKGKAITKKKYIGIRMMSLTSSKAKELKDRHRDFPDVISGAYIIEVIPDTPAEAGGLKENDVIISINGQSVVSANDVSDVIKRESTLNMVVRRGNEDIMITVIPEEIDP
mABHD4 FP: inhibits mouse alpha/beta hydrolase domain 4; purified mABHD4, FP-Rh probe fluorescence polarization; AID 720543; inhibition, % at 8.92 µM; Q8VD66; hit rate 0.54% among 370,000;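 active = inhibition exceeding the mean over every tested compound plus 3 SD, cut at about 30% in these data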;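 note: 0% = plate median of compound wells and 100% = S159A mutant with DMSO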
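Assay system: wild-type mouse ABHD4 protein; compound: single nominal dose of 8.92 µM, 0.89% DMSO final; schedule: 45 min + 60 min at 25 °C; measured by: FP readout, ex 525 nm / em 598 nm; evaluation: % inhibition of FP-Rh probe binding versus controls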
SIAE confirm: human SIAE inhibition, confirmation | shares compounds with SIAE inh | SIAE FP-Rh activity-based probe, fluorescence polarization | inhibition, % at 9.66 µM | hit rate 13% among 2,300 | AID 1117263;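 active = mean inhibition of the replicates above the hit cutoff set in the primary screen, cut at about 17% in these data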;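 note: 0% = SIAE with DMSO and probe and 100% = probe without SIAE; inhibitors lower polarization as more probe stays unbound to SIAE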
* hit, by the source's call; . = no result shown.

SMILES	SIAE inh	TCR CD3 inh	rCAG binder	PRMT1 FP inh	HTRA1 inh	mABHD4 FP	SIAE confirm
COC(=O)C1=C(C)N(Cc2cccc(C(F)(F)F)c2)C(=NCc2ccc(C(F)(F)F)cc2)NC1c1ccc(C(F)(F)F)cc1 (stereo not drawn)	-24	8	3	-3	.	19	.
CCCCNC(=O)C1CCCN1C(=O)Nc1cc(C)cc(C)c1 (stereo not drawn)	1	.	4	-1	.	0	.
COc1cccc(CN2C(=O)c3ccccc3S2(=O)=O)c1	17*	-5	-2	1	-3	-7	-1
Oc1ccc(O)c(Cc2nc3ccccc3[nH]2)c1	19*	0	9	30*	7	11	3
Cc1cccc(C)c1NC(=O)c1cc(S(=O)(=O)N2CCOCC2)cn1C	19*	1	2	-1	0	-5	-1
O=C(Cn1c(=O)oc2cc(S(=O)(=O)N3CCCCC3)ccc21)N1CCCCC1	17*	2	-4	2	-2	1	5
Cc1ccc(CN2CCN(Cc3c[nH]c4ccccc34)CC2CCO)o1 (stereo not drawn)	4	-1	3	4	-4	0	.
COc1cccc(CNC(=O)c2cccc(NC(=O)C3=C(C)OCCS3)c2)c1	21*	-9	-1	1	-4	-11	-4
Cc1nn(CC(=O)N2CCN(C(=O)c3ccco3)CC2)c(C)c1[N+](=O)[O-]	-4	4	3	-2	3	-4	.
C[C@H]1[C@@H](OC(=O)N2CCN(c3ccccc3)CC2)CC[C@@]23CCCN2C(=O)CCC[C@@H]13	2	.	.	0	.	7	.
Cc1ccc(NC2=CC(=O)CC(C)(C)C2)cc1Cl	20*	4	-4	-3	4	-1	0
COc1ccccc1NC(=O)Nc1nc(C(N)Cc2ccc(C(F)(F)F)cc2)cs1 (stereo not drawn)	-1	-9	2	-9	.	-4	.
COc1ccc2c(c1)CCCN2C(=O)C1CCCN(S(=O)(=O)c2ccccc2)C1 (stereo not drawn)	4	.	1	4	.	11	.
COC(=O)[C@H](CC(C)C)N(CCCc1cn(Cc2ccc(C)cc2)nn1)S(=O)(=O)c1ccc(F)cc1Br	-4	.	-1	-1	.	0	.
CCC12CCCN3CCc4c(n(c5ccccc45)C(O)(C(=O)OC)C1)C32 (stereo not drawn)	21*	9	-6	3	14	10	3
CCOC(=O)c1c(NC(=S)Nc2ccc(Cl)cc2)sc(C)c1C	-2	1	0	-4	-1	3	.
CC(C)(C)c1ccc(/C=N/Nc2nncn2N)cc1	6	-9	-4	4	-5	1	.
CCC1NC(=O)c2cc3ccccc3cc2-n2c1nc1cc(C)cc(C)c1c2=O (stereo not drawn)	17*	-3	1	-1	-24	-4	-1
COc1ccc(S[C@]2(C(=O)NCCCN(C)C)CC(=O)N[C@@H]2c2ccc(OC)cc2)cc1	3	.	0	5	.	3	.
O=C(CNC(=O)c1ccc(Cl)cc1Cl)OCN1C(=O)c2ccccc2C1=O	19*	0	-3	-1	2	1	-4
C/C(=N\Nc1cc(C)nc(-c2ccccc2O)n1)c1ccccc1	-8	-2	14	-2	-26	-8	.
O=C(NCc1ccco1)c1cccc(Nc2nc3ccc(Br)cc3[nH]2)c1	41*	1	10	-2	6	7	11
COc1ccccc1CNC(=O)C1CCCN(S(C)(=O)=O)C1 (stereo not drawn)	23*	5	-3	0	-3	4	-1
COC(=O)C1CN(Cc2cn(CCOC(C)=O)nn2)CCS(=O)(=O)N1Cc1ccc(OC)cc1 (stereo not drawn)	4	.	-1	-2	.	7	.
Cc1cc(NC(=O)c2ccc(NS(=O)(=O)c3ccccc3)cc2)no1	-3	.	5	0	.	2	.
SMILES	SIAE inh	TCR CD3 inh	rCAG binder	PRMT1 FP inh	HTRA1 inh	mABHD4 FP	SIAE confirm
COc1ccc(OC)c(-n2c(=O)c3ccccc3c3ccccc3c2=O)c1	-6	-2	-2	-1	-13	6	.
COC(=O)C1=C(C(=O)OC)SC(=C2C(=S)C(C)(C)N(C(=O)C(C)C)c3ccccc32)S1	7	0	-2	-1	3	6	.
Cc1cc(C)nc(SCc2ccc(C(=O)N/N=C/c3cccc(O)c3O)cc2)n1	43*	12	24	1	5	17	-16
O=C(NCc1cccnc1)O[C@H]1CC[C@@]23CCCN2C(=O)CCC[C@H]3C1	-1	.	.	4	.	0	.
COc1ccccc1NC(=O)Nc1nc(CC(=O)Nc2ccc(N(C)C)cc2)cs1	27*	-1	16	-1	21	24	0
Cc1ccc(NC(=Nc2ccc(Br)cc2)N2CCOCC2)cc1C	18*	-4	-4	-8	-3	0	-2
COc1ccc(NS(=O)(=O)c2ccc(NN=Cc3ccc(C(=O)O)cc3)c([N+](=O)[O-])c2)cc1	3	2	6	2	.	-15	.
CC(=O)c1ccccc1NC(=O)COC(=O)CCCN1C(=O)c2cccc3cccc(c23)C1=O	19*	6	0	0	-3	0	3
S=C(NCCCn1ccnc1)Nc1cccc(Cl)c1	20*	7	-1	-3	0	-1	0
Cc1cccc[n+]1C1C(c2ccc([N+](=O)[O-])cc2)C(C#N)=C(C(=C=[N-])C#N)NC1(O)C1CC1 (stereo not drawn)	40*	-12	10	6	14	10	0
C/C(=N\NC(=O)c1ccc(-c2ccccc2)cc1)c1ccco1	-3	4	9	5	-6	1	.
COc1cccc(NC(=S)NN=C2CCC(C(C)(C)C)CC2)c1 (stereo not drawn)	19*	0	0	2	-11	3	2
O=C(NC1CCCCN(Cc2cccc(Cl)c2)C1=O)c1ccccn1 (stereo not drawn)	-1	.	1	3	.	4	.
COC(=O)[C@H](C)NC(=O)Nc1ccccc1F	-1	-5	2	2	-9	-3	.
Clc1ccc(-c2csc(N3CCCCCC3)n2)cc1	76*	-5	-1	9	0	-14	5
O=C(NNC(=O)c1ccc2c(=O)n3c(nc2c1)CCC3)c1ccc(F)cc1	23*	-1	1	-3	2	2	3
COc1ccc(CCNC2=C(Cl)C(=O)N(CCc3ccccc3)C2=O)cc1OC	8	-1	6	2	-23	-5	.
COc1ccccc1NC(=S)NCc1ccccc1	11	-4	1	-4	6	-2	.
Cc1ccccc1OCCCN1CCC(C(O)(c2ccccc2)c2ccccc2)CC1	6	-3	2	-2	.	13	.
N#C/C(=C\Nc1ccccc1O)c1nc2ccccc2o1	18*	5	24	-2	-13	18	-10
